{"data": "Measured values pooled from the literature", "organism": "Mycobacterium tuberculosis", "read-out": "microbial growth", "note": "Lines come from different studies, so protocols differ."}
{"Structure (SMILES)": "Clc1ccc(CCNc2cc(-c3ccccn3)nc3nnc(C4CC4)n23)cc1", "test system": "H37RV", "setting": "5 days", "MIC": "17 to 50 µM"}
{"Structure (SMILES)": "CO[C@H]1/C=C/O[C@@]2(C)Oc3c(C)c(O)c4c(O)c(c(/C=N/N5CCN(C)CC5)c(O)c4c3C2=O)NC(=O)/C(C)=C\\C=C\\[C@H](C)[C@H](O)[C@@H](C)[C@@H](O)[C@@H](C)[C@H](OC(C)=O)[C@@H]1C", "test": "resazurin", "test system": "H37RV", "setting": "5 days", "MIC": "0.03 µg/mL"}
{"Structure (SMILES)": "CO[C@H]1/C=C/O[C@@]2(C)Oc3c(C)c(O)c4c(O)c(c(/C=N/N5CCN(C)CC5)c(O)c4c3C2=O)NC(=O)/C(C)=C\\C=C\\[C@H](C)[C@H](O)[C@@H](C)[C@@H](O)[C@@H](C)[C@H](OC(C)=O)[C@@H]1C", "test": "resazurin", "test system": "H37RV", "MIC": "0.152 µM"}
{"Structure (SMILES)": "FC(F)(F)Oc1ccc(CCNc2cc(-c3cccs3)nc3nncn23)cc1", "test system": "H37RV", "MIC": "0.33 µM"}
{"Structure (SMILES)": "CCCc1nc2[nH]c(=O)n(O)c(=O)c2s1", "MIC": "47.4 µM"}
{"Structure (SMILES)": "NNC(=O)c1ccncc1", "test": "resazurin", "test system": "H37RV", "setting": "5 days", "MIC": "0.03 µg/mL"}
{"Structure (SMILES)": "[H]/N=C(/N)N[C@H]1[C@H](O)[C@@H](O)[C@H](O[C@@H]2O[C@@H](C)[C@](O)(C=O)[C@H]2O[C@@H]2O[C@@H](CO)[C@H](O)[C@@H](O)[C@@H]2NC)[C@@H](N/C(N)=N\\[H])[C@@H]1O", "test": "resazurin", "test system": "H37RV", "MIC": "0.43 µM"}
{"Structure (SMILES)": "CCCc1ccc(CNc2cc(-c3ccccn3)nc3nncn23)cc1", "test system": "H37RV", "setting": "5 days", "MIC": "> 100 µM"}
{"Structure (SMILES)": "CCOC(=O)c1c(-c2ccc(OC)cc2)oc2ccc(OCc3cn(C[C@H]4O[C@H](O[C@H]5O[C@H](CO)[C@@H](O)[C@H](O)[C@H]5O)[C@H](O)[C@@H](O)[C@@H]4O)nn3)c(CN3CCCCC3)c12", "test system": "CDC1551", "MIC": "77.3 µM"}
{"Structure (SMILES)": "O=c1[nH]c2nc(-c3ccccc3)sc2c(=O)n1O", "MIC": "12.8 µM"}
{"Structure (SMILES)": "COc1cc(C=NNC(N)=S)ccc1OC(=O)CN1C(=O)CSC1=O", "test": "resazurin", "test system": "H37RV", "MIC": "5.23 µM"}
{"Structure (SMILES)": "O=c1[nH]c2nc(-c3ccncc3)sc2c(=O)n1O", "MIC": "> 100 µM"}
{"Structure (SMILES)": "Fc1cccc(CCOc2cc(-c3ccccn3)nc3ncnn23)c1", "test system": "H37RV", "MIC": "> 100 µM"}
{"Structure (SMILES)": "CO[C@H]1/C=C/O[C@@]2(C)Oc3c(C)c(O)c4c(O)c(c(/C=N/N5CCN(C)CC5)c(O)c4c3C2=O)NC(=O)/C(C)=C\\C=C\\[C@H](C)[C@H](O)[C@@H](C)[C@@H](O)[C@@H](C)[C@H](OC(C)=O)[C@@H]1C", "test system": "H37RA", "MIC": "0.01 µM"}
{"Structure (SMILES)": "NC(=S)NN=Cc1ccc(OC(=O)CN2C(=O)CSC2=O)cc1", "test": "resazurin", "test system": "H37RV", "MIC": "2.84 µM"}
{"Structure (SMILES)": "Cc1nc2[nH]c(=O)n(O)c(=O)c2s1", "MIC": "20.4 µM"}
{"Structure (SMILES)": "CCc1cc(=O)c2c(O)c3ccoc3c(OC)c2o1", "test": "resazurin", "setting": "21 days", "MIC": "128 µg/mL"}
{"Structure (SMILES)": "COc1ccc(-c2oc3ccc(O)c(CN4CCCCC4)c3c2C(=O)NCc2cn(Cc3ccccc3)nn2)cc1", "test system": "CDC1551", "MIC": "2 µM"}
{"Structure (SMILES)": "CCc1cc(=O)c2c(OCC(O)CNC(C)C)c3ccoc3c(OC)c2o1 (stereo not shown)", "test": "resazurin", "test system": "H37RV", "setting": "21 days", "MIC": "64 µg/mL"}
{"Structure (SMILES)": "FC(F)(F)c1ccc(CCNc2cc(-c3ccccn3)nc3nncn23)cc1", "test system": "H37RV", "MIC": "0.53 µM"}
{"Structure (SMILES)": "CCc1cc(=O)c2c(OCC(O)CNC(C)(C)C)c3ccoc3c(OC)c2o1 (stereo not shown)", "test": "resazurin", "setting": "21 days", "MIC": "32 µg/mL"}
{"Structure (SMILES)": "Nc1nc2[nH]c(=O)n(O)c(=O)c2s1", "MIC": "> 100 µM"}
{"Structure (SMILES)": "CCc1ccc(CCNc2cc(-c3ccccn3)nc3cc(Br)nn23)cc1", "test system": "H37RV", "MIC": "21 µM"}
{"Structure (SMILES)": "CO[C@H]1/C=C/O[C@@]2(C)Oc3c(C)c(O)c4c(O)c(c(/C=N/N5CCN(C)CC5)c(O)c4c3C2=O)NC(=O)/C(C)=C\\C=C\\[C@H](C)[C@H](O)[C@@H](C)[C@@H](O)[C@@H](C)[C@H](OC(C)=O)[C@@H]1C", "test system": "H37RV", "MIC": "0.06 µg/mL"}
{"Structure (SMILES)": "O=[N+]([O-])c1cn2c(n1)OC[C@@H](OCc1ccc(OC(F)(F)F)cc1)C2", "test system": "H37RV", "MIC": "0.31 µM"}
{"Structure (SMILES)": "NNC(=O)c1ccncc1", "test": "resazurin", "test system": "H37RV", "setting": "21 days", "MIC": "0.0625 µg/mL"}
{"Structure (SMILES)": "CCOc1cc(C=NNC(N)=S)ccc1OC(=O)CN1C(=O)CSC1=O", "test": "resazurin", "test system": "H37RV", "MIC": "0.63 µM"}
{"Structure (SMILES)": "CCc1cc(=O)c2c(OCC(O)CN3CCC(C)CC3)c3ccoc3c(OC)c2o1 (stereo not shown)", "test": "resazurin", "test system": "H37RV", "setting": "21 days", "MIC": "32 µg/mL"}
{"Structure (SMILES)": "CC[C@@H](CO)NCCN[C@@H](CC)CO", "test": "resazurin", "test system": "H37RV", "setting": "7 days", "MIC": "1.56 µg/mL"}
{"Structure (SMILES)": "[H]/N=C(/N)N[C@H]1[C@H](O)[C@@H](O)[C@H](O[C@@H]2O[C@@H](C)[C@](O)(C=O)[C@H]2O[C@@H]2O[C@@H](CO)[C@H](O)[C@@H](O)[C@@H]2NC)[C@@H](N/C(N)=N\\[H])[C@@H]1O", "test": "resazurin", "setting": "21 days", "MIC": "64 µg/mL"}
{"Structure (SMILES)": "CCOC(=O)c1c(-c2ccc(OC)cc2)oc2ccc(OCc3cn(Cc4ccccc4)nn3)c(CN3CCCCC3)c12", "test system": "CDC1551", "MIC": "2.4 µM"}
{"Structure (SMILES)": "CCc1ccc(CCNc2cc(-c3ccccn3)nc3nncn23)cc1", "test system": "H37RV", "MIC": "0.12 µM"}
{"Structure (SMILES)": "CO[C@H]1/C=C/O[C@@]2(C)Oc3c(C)c(O)c4c(O)c(c(/C=N/N5CCN(C)CC5)c(O)c4c3C2=O)NC(=O)/C(C)=C\\C=C\\[C@H](C)[C@H](O)[C@@H](C)[C@@H](O)[C@@H](C)[C@H](OC(C)=O)[C@@H]1C", "test": "resazurin", "test system": "H37RV", "setting": "21 days", "MIC": "0.5 µg/mL"}
{"Structure (SMILES)": "NNC(=O)c1ccncc1", "test": "resazurin", "test system": "H37RV", "setting": "7 days", "MIC": "0.05 µg/mL"}
{"Structure (SMILES)": "CCc1cc(=O)c2c(OCC(O)CN(CC)CC)c3ccoc3c(OC)c2o1 (stereo not shown)", "test": "resazurin", "test system": "H37RV", "setting": "21 days", "MIC": "128 µg/mL"}
{"Structure (SMILES)": "FC(F)(F)c1ccc(CCNc2cc(-c3ccccn3)nc3nnc(C4CC4)n23)cc1", "test system": "H37RV", "setting": "5 days", "MIC": "17 to 50 µM"}
{"Structure (SMILES)": "COc1c(N2C[C@@H]3CCCN[C@@H]3C2)c(F)cc2c(=O)c(C(=O)O)cn(C3CC3)c12", "test system": "H37RV", "MIC": "0.13 µM"}
